Experimental findings from PubChem BioAssay are described below.

Assay [1] is described as follows: inhibitors of TNFa-induced NFkB p65 translocation, primary screen, imaging, HUVEC, MLSMR starter and 10KST1 sets (AID 438;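 active = inhibition above 20% together with a positive visual image hit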;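 note: compound added about 3h40 before a 20 min TNFalpha stimulation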;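 for inhibition: signal is the nuclear over cytoplasmic p65 intensity ratio per well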). Conditions: HUVEC TNFa-induced p65 nuclear translocation; cell count: measured here: nuclei count (cytotoxicity indicator), at 2.08 µM; inhibition: at 2 µM, stronger effect = higher value, 0% TNFa-plus-vehicle, 100% no-TNFa wells.
A short description of assay [2]: inhibitors of mutant huntingtin aggregation, primary screen, imaging, exon1htt(103Q)mCFP cells, high-content imaging (AID 483;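 active = visual image review flags a hit and inhibition of aggregation exceeds 20%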;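 note: compound exposure lasted 3 days before fixation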;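 for nuclei count: percent of the per-plate median nuclei count of sample wells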). Conditions: exon1htt(103Q)mCFP cell line, aggregate imaging, at 2 µM; inhibition of aggregation: stronger effect = higher value; nuclei count: measured here: cell count, toxicity.
The nature of assay [3]: inhibitors of E-selectin induction by TNFa, primary screen, imaging, HUVEC, immunofluorescence, MLSMR starter and 10KST1 sets (AID 487;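 active = visually confirmed hit in the image check and inhibition above 20%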;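 for inhibition: signal is fraction of cell area covered by stained E-selectin grains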;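 for nuclei count: 100% = median nuclei count of all wells on the same plate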). Particulars: HUVEC TNFalpha-induced E-selectin immunofluorescence imaging, at 2 µM; inhibition: stronger effect = higher value; nuclei count: measured here: cell number, toxicity.
Assay [4] addresses Voltage-gated potassium channel subunit beta-2 (Rattus norvegicus) (UniProt P62483). The experiment in a line: KvBeta enzyme negative modulators, primary screen, biochemical, NADPH fluorescence (AID 622;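 active = fluorescence slope higher than the sample average by over 3 SD, cut at about -0.22 in these data, passing the limit was not always enough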;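 note: slope of raw intensity against log time taken from 70 to 1610 s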). Particulars: recombinant KvBeta, 4-cyanobenzaldehyde reduction, at 10 µM, stronger effect = higher value.
Assay [5] shares this target. The experiment in a line: KvBeta positive modulators, primary screen, biochemical, NADPH fluorescence (AID 623;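 active = NADPH fluorescence slope more negative than the mean of all samples by about 3 SD, 99.7% confidence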;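 note: fluorescence intensity change per second fitted from 20 to 320 s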). Particulars: Recombinant KvBeta, NADPH fluorescence decrease slope, 10 min; at 10 µM; stronger effect = lower value.
The target of assay [6] is Alpha-2C adrenergic receptor (Homo sapiens) (UniProt P18825). The experiment in a line: modulators of alpha2C/GIRK thallium flux, primary screen, cell-based, HEK293 alpha2C/GIRK1/2 (AID 624;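 active = fluorescence slope after compound addition differing from the mean of all screened samples at 99.7% confidence, in either direction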;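 note: slope of fluorescence ratio to pre-addition baseline per second over 15 to 24 s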). Particulars: thallium flux BTC fluorescence, at 10 µM, actives lie on both sides.
Sequence of Alpha-2C adrenergic receptor (Homo sapiens) (P18825 whole entry, looked up): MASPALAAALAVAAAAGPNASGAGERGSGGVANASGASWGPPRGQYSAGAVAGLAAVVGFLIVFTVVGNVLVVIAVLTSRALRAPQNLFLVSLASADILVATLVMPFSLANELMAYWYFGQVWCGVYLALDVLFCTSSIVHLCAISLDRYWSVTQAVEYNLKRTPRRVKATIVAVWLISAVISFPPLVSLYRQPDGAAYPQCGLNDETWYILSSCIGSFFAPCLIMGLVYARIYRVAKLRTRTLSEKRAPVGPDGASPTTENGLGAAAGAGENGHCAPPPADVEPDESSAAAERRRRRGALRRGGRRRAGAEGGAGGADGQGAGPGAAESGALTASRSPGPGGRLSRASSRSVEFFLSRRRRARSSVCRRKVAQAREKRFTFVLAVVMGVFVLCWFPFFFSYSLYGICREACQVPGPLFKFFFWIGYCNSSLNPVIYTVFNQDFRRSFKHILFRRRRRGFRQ
Assay [7] in a line: inhibitors of larval lipid processing in zebrafish, primary screen, whole organism, PED6 fluorescence, gall bladder and intestine (AID 686;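 active = a full or partial loss of lipid-probe fluorescence in the fish gall bladder, intestine or both, judged by eye; inactive = no fluorescence loss, or compound toxic to the fish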;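 note: larvae 5 to 7 days old with five fish per well; signal comes from phospholipase A2 cleavage of quenched PED6 carried via bile; overnight exposure to compound and PED6 before scoring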). Conditions: Zebrafish larvae PED6 lipid processing, fluorescence scoring; screened at 20 µM (by protocol). In a few lines:
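Also added: quenched phospholipase substrate PED6, 100 nM final, ingested by larvae; System: zebrafish larvae, 5-7 d; Quantity: 5 larvae per well; Compound: 20 µM single dose; Schedule: overnight compound and PED6 incubation; Read-out: visual per-well fluorescence inhibition score; Measured by: By-eye fluorescence microscopy; Medium: E3.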

Assay [8] is described as follows: inhibitors of Sendai virus-induced IRF3 signaling, primary screen, TLR/RLR signaling modifier project, cell-based, Sendai virus stimulus, luciferase, 10K MLSCN set (AID 602276).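 Note: firefly luciferase from ISG56 promoter only with Renilla not read in this screen; 0% = Sendai virus plus DMSO and 100% = medium plus DMSO without virus.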 Particulars: HEK293 RL24 IRF3 luciferase reporter, at 10 µM, stronger effect = higher value. (In general: In a reporter assay the amount or activity of a reporter protein is the signal.)
Assay [9] can be described thus: inhibitors of poly I:C-induced TLR3 signaling, primary screen, cell-based, poly I:C stimulus, luciferase, 10K MLSCN set (AID 602277;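 active = inhibition of the reporter signal at or above 50%; inactive = inhibition below 50%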). Particulars: HEK293-TLR3 RL24 IRF3 luciferase reporter, at 10 µM, stronger effect = higher value.

SMILES strings stand for the structures. Calls of active or inactive are those of the source.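 Rule for the calls, unless noted: active = inhibition at or above 50% at 10 µM; inactive = inhibition below 50%.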

Sequence of Voltage-gated potassium channel subunit beta-2 (Rattus norvegicus) (P62483 whole entry, looked up): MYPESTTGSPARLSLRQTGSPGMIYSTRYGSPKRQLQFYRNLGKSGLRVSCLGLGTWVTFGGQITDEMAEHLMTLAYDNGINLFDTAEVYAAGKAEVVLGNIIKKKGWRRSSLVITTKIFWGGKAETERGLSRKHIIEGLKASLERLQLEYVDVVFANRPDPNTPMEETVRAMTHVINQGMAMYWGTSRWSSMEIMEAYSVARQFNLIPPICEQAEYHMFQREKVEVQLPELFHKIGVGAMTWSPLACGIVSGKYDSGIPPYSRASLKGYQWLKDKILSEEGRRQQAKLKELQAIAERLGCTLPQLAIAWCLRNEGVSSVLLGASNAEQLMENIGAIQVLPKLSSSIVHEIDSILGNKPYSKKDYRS

As to `CCOC(=O)/C=C1\SCC(=O)N1Cc1nnc(-c2ccccc2Br)o1`, in assay [1], the cell count amounted to 505. In addition, the inhibition was 0.5% (inactive) in assay [1], -51.5% (inactive) in assay [3], 12.8% (inactive) in assay [8] and 10.1% (inactive) in [9]. The inhibition of aggregation in assay [2] is -7.7% (inactive). In addition, the nuclei count in assay [2] came to 98.7%; in [3], 123%. In addition, the fluorescence slope in assay [4] is -0.452 (inactive). For the same compound, the NADPH fluorescence slope in [5] was -5.3e-05 (inactive). In assay [6], the slope was 0.00466 (inactive). Further, the outcome in assay [7] was inactive.

For `c1cnc(NCCNc2ncccn2)nc1`, the cell count in assay [1] came to 709. Also, the inhibition was -5% (inactive) in [1], -57.1% (inactive) in [3], 5.48% (inactive) in assay [8] and 2.33% (inactive) in [9]. The inhibition of aggregation in [2] was 11.9% (inactive). Also, the nuclei count worked out at 132% in assay [2] and 124% in [3]. Also, the fluorescence slope in assay [4] was -0.346 (inactive). In [5], the NADPH fluorescence slope was -4.1e-05 (inactive). The slope in assay [6] was 0.00555 (inactive). Moreover, in assay [7], the result was inactive.

For `Cn1c(=O)c2c(nc(N3CCN(c4ccccc4)CC3)n2CCCc2ccccc2)n(C)c1=O`, the cell count in [1] stood at 702. For the same compound, the inhibition in assay [1] was 1.4% (inactive); in assay [3], 20.4% (inactive); in assay [8] it was 10.7% (inactive); in assay [9], -10.5% (inactive). For the same compound, the inhibition of aggregation in assay [2] is -15.2% (inactive). The nuclei count in [2] stood at 99.1%; in assay [3] it was 96.5%. Besides, in [4], the fluorescence slope is -0.339 (inactive). In assay [5], the NADPH fluorescence slope is -3.2e-05 (inactive). Also, the slope in assay [6] was 0.00552 (inactive). The compound was called inactive in assay [7].

As for `O=C(Cn1[nH]c(=O)c2ccccc2c1=O)OCC(=O)N1CCCc2ccccc21`, the cell count in assay [1] turned out to be 335. For the same compound, the inhibition in assay [1] was 4.2% (inactive); in [3] it was -37% (inactive); in assay [8], 8.5% (inactive); in assay [9], 10.3% (inactive). For the same compound, the inhibition of aggregation in assay [2] was -9% (inactive). Further, the nuclei count in [2] turned out to be 98.2%; in [3], 117%. Also, in assay [4], the fluorescence slope was -0.389 (inactive). Also, in assay [5], the NADPH fluorescence slope was -6e-05 (inactive). Moreover, the slope in assay [6] is 0.00579 (inactive). Also, in assay [7], the result was inactive.

As to `Cc1ccc(S(=O)(=O)NCC(c2cccnc2)N(C)C)cc1` (stereo not drawn), the cell count in assay [1] came out at 453. Moreover, the inhibition is -1.9% (inactive) in assay [1], -33.6% (inactive) in assay [3], 7.09% (inactive) in assay [8] and 15.6% (inactive) in assay [9]. The inhibition of aggregation in [2] is 2.5% (inactive). The results for the nuclei count in [2] and in [3] were 106% and 127%, respectively. Besides, the fluorescence slope in assay [4] was -0.464 (inactive). Also, in assay [5], the NADPH fluorescence slope was -9.5e-06 (inactive). Further, in assay [6], the slope is 0.00528 (inactive). Besides, the outcome in [7] was inactive.

As to `Cc1cnc(NC(=O)CSc2nnc(-c3ccccc3)n2Cc2ccccc2)s1`, the cell count in [1] was determined as 682. Besides, the inhibition is -5.5% (inactive) in assay [1], -19.9% (inactive) in assay [3], -3.73% (inactive) in assay [8] and -7.1% (inactive) in [9]. For the same compound, the inhibition of aggregation in [2] was 14.8% (inactive). Besides, the nuclei count is 102% in assay [2] and 105% in assay [3]. Besides, the fluorescence slope in [4] was -0.493 (inactive). For the same compound, the NADPH fluorescence slope in [5] was 5.3e-05 (inactive). For the same compound, the slope in assay [6] is 0.00426 (inactive). In assay [7], the compound was classed as inactive.

For the compound `COCCCN1C(=O)C(=O)/C(=C(/O)c2ccc(OC)cc2)C1c1ccc(O)c(OC)c1` (stereo not drawn), the cell count in [1] came out at 499. Further, the inhibition in [1] was -14.9% (inactive); in assay [3], 25.3% (inactive); in [8] it was 4.25% (inactive); in assay [9], -6.14% (inactive). The inhibition of aggregation in assay [2] is -10% (inactive). Further, the nuclei count in assay [2] came to 101%; in assay [3], 98.6%. Moreover, in assay [4], the fluorescence slope is -0.39 (inactive). The NADPH fluorescence slope in assay [5] is -2.6e-05 (inactive). Moreover, the slope in assay [6] was 0.00521 (inactive). Further, in assay [7], the call was inactive.

Take `O=C(NCc1cccs1)c1cc2c(s1)CS(=O)(=O)C2`: the cell count in assay [1] came out at 618. Besides, the inhibition in [1] is -3% (inactive); in assay [3], -42.8% (inactive); in assay [8], 23.3% (inactive); in assay [9] it was 87% (active). For the same compound, the inhibition of aggregation in assay [2] is -17.1% (inactive). For the same compound, the results for the nuclei count in assay [2] and in assay [3] were 101% and 113%, respectively. Besides, the fluorescence slope in assay [4] was -0.32 (inactive). In addition, in assay [5], the NADPH fluorescence slope was -4.2e-06 (inactive). Moreover, the slope in assay [6] was 0.00763 (inactive). Besides, the result in assay [7] was inactive.

With `COc1ccccc1N1CCN(C(=O)C2CCN(S(=O)(=O)c3ccc(F)cc3)CC2)CC1`, the cell count in assay [1] stood at 676. The inhibition in assay [1] is 11.9% (inactive); in assay [3], -23.6% (inactive); in [8], -6.92% (inactive); in assay [9] it was -9.69% (inactive). In addition, in assay [2], the inhibition of aggregation was 6.6% (inactive). The nuclei count in [2] is 108%; in [3], 96.3%. The fluorescence slope in assay [4] is -0.415 (inactive). The NADPH fluorescence slope in assay [5] was -2.3e-05 (inactive). For the same compound, in [6], the slope was 0.00451 (inactive). Further, the outcome in assay [7] was inactive.

Take `CN(C)c1nc(Oc2ccc(N)cc2)nc(N(C)C)n1`: the cell count in assay [1] worked out at 362. Besides, the inhibition in assay [1] is 2.1% (inactive); in [3], 27% (inactive); in assay [8], -1.54% (inactive); in assay [9], -2.53% (inactive). Besides, the inhibition of aggregation in assay [2] was 15.5% (inactive). Besides, the nuclei count in [2] worked out at 94.2%; in assay [3], 92%. The fluorescence slope in assay [4] is -0.379 (inactive). Also, the NADPH fluorescence slope in [5] was -7.9e-05 (inactive). In addition, in assay [6], the slope is 0.00462 (inactive). In addition, in assay [7], the call was inactive.

`Cc1ccc2nc(C3CCN(CC(=O)N4CCCCCC4)CC3)[nH]c2c1`: the cell count in assay [1] worked out at 579. Moreover, the inhibition is -13.8% (inactive) in assay [1], -39.2% (inactive) in assay [3], 8.23% (inactive) in [8] and 13.7% (inactive) in [9]. For the same compound, the inhibition of aggregation in assay [2] is 2.2% (inactive). Moreover, the nuclei count in assay [2] came out at 101%; in assay [3] it was 111%. Besides, in assay [4], the fluorescence slope is -0.453 (inactive). Also, the NADPH fluorescence slope in [5] was -5.8e-05 (inactive). Also, the slope in assay [6] was 0.00562 (inactive). In addition, the outcome in assay [7] was “active; weak signal in gallbladder and intestine”.

On to `O=C(O)c1ccc(S(=O)(=O)Cc2ccccc2)cc1`, for which the cell count in assay [1] was determined as 422. The inhibition in [1] is 11.4% (inactive); in assay [3] it was -81.2% (inactive); in [8], 16.7% (inactive); in assay [9], 11.3% (inactive). For the same compound, in assay [2], the inhibition of aggregation was 3% (inactive). Also, the values for the nuclei count in assay [2] and in [3] were 88.3% and 113%, respectively. Besides, in assay [4], the fluorescence slope was -0.421 (inactive). Also, the NADPH fluorescence slope in [5] is 7.6e-07 (inactive). Moreover, in [6], the slope was 0.00596 (inactive). In assay [7], the call was inactive.

On to `c1ccc(-c2nc3cnccn3c2Nc2ccc3c(c2)OCCO3)cc1`, for which, in [1], the cell count is 606. Moreover, the inhibition in assay [1] is -36.1% (inactive); in assay [3], -20.7% (inactive); in [8], 8.91% (inactive); in assay [9], 11.5% (inactive). In addition, the inhibition of aggregation in [2] was 11.9% (inactive). Also, the values for the nuclei count in assay [2] and in assay [3] were 101% and 110%, respectively. Besides, the fluorescence slope in assay [4] is -0.202 (inactive). For the same compound, in assay [5], the NADPH fluorescence slope is -6.7e-06 (inactive). In [6], the slope was 0.00431 (inactive). Further, in assay [7], the compound was classed as inactive.

In the case of `CCCNC(=O)N1CCN(S(=O)(=O)c2ccc(C)c(C)c2)CC1`, the cell count in [1] worked out at 412. The inhibition is -0.4% (inactive) in assay [1], -28.8% (inactive) in assay [3], -6.27% (inactive) in [8] and -8.98% (inactive) in assay [9]. Besides, in assay [2], the inhibition of aggregation was -16.1% (inactive). Also, the nuclei count in assay [2] came to 105%; in assay [3], 103%. In addition, the fluorescence slope in assay [4] is -0.486 (inactive). The NADPH fluorescence slope in assay [5] is -5.4e-05 (inactive). The slope in assay [6] was 0.00557 (inactive). Also, the outcome in [7] was inactive.

By inhibition is commonly meant the change of the read-out against control, counted positive when it falls.
